In PubChem BioAssay AID504383 (The Scripps Research Institute Molecular Screening Center, 2011):
The whole screen tested about 2,500 compounds, of which about 1,200 (48%) were called active. The set was probably picked from earlier hits. Some of the results follow. A number with no mark means an inactive call.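 How the source made its calls: active means mean activation above the low control average plus 3 SD, as set in the primary screen (cut at about 12% in these data); inactive means the rest.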

Target: Troponin I, cardiac muscle (Homo sapiens) + Troponin T, cardiac muscle (Homo sapiens) + Troponin C, slow skeletal and cardiac muscles (Homo sapiens) (UniProt P19429+P45379+P63316)
Assay: calcium sensitizers of cardiac thin filaments – biochemical, IANBD-TnC fluorescence, triplicate, confirmation (AID 504383);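 further: 0% = DMSO at 0.472 mM calcium and 100% = DMSO at 2.9 mM calcium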
Conditions: IANBD-labeled cardiac RTF, Ca2+ sensitivity fluorescence, at 7.2 µM, hits give high values, tested at EC20 calcium, 0.472 mM
Outline: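 Assay system: labelled regulated thin filament protein complex; schedule: 15 min compound incubation with filaments at 25 °C; benchmarks: low control EC20 calcium, high control EC100 calcium; reagent: Ca2+ 0.472 mM, EC20 level; doses: one dose, 7.2 µM nominal; evaluation: fluorescence gain scaled between EC20 and EC100 calcium controls; signal: filament fluorescence intensity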

Row | Structure (SMILES) | activation
1 | CN1C(=O)/C(=C/c2ccc(N3CCCCCC3)o2)C(=O)NC1=S | 39% (active)
2 | O=C1NC(=O)C(=Cc2ccc(N3CCOCC3)o2)C(=O)N1 | 2.33%
3 | COc1ccc(CC(=O)N2CCN(C)CC2)cc1OC | 13.3% (active)
4 | CN1CCc2cc3c(c4c2C1Cc1ccccc1-4)OCO3 (stereo not drawn) | 13.5% (active)
5 | O=C1NC(=O)C(=Cc2cn(CCOc3ccc4c(c3)OCO4)c3ccccc23)C(=O)N1 | 12.6% (active)
6 | COc1ccc2c3c([nH]c2c1)C(C)=NCC3 | 9.9%
7 | CN1C(=O)C(=Cc2ccc(N3CCOCC3)o2)C(=O)N(C)C1=S | 10.3%
8 | O=c1[nH]c(=S)n(-c2ccccc2Cl)c(O)c1C=NCCN1CCNCC1 | 1670% (active)
9 | COC(=O)C1=C(c2cccc(OC)c2OC)C[C@@H]2CC[C@H]1N2C(=O)NCCCOC(C)C | 5.72%
10 | Cc1cccc(N2C(=O)NC(=O)/C(=C\c3ccc4c(c3)CCCN4Cc3ccccc3)C2=O)c1 | 4.9%
11 | COc1ccc(N2C(=O)/C(=C/c3ccc(N(C)C)o3)C(=O)NC2=S)cc1 | 338% (active)
12 | CCN(CC)c1ccc(C=C2C(=O)N(C)C(=S)N(C)C2=O)o1 | 8.61%
13 | Cc1cc(Cl)ccc1C(=O)C1CCCN(C2CCSCC2)C1 (stereo not drawn) | 2.78%
14 | CCOCCCNC(=O)C1c2cc(OC)c(OC)cc2C(=O)N2CCCCC12 (stereo not drawn) | 2.74%
15 | COc1cc(/C=C2/C(=O)NC(=O)N(c3ccc(C)cc3)C2=O)cc(OC)c1OC | 6.29%
16 | COC(=O)C1=C(c2cccc(OC)c2OC)C[C@@H]2CC[C@H]1N2C(=O)NCc1ccco1 | 13.3% (active)
17 | CN1C(=O)C(=Cc2sc(=O)n(-c3ccccc3)c2N2CCCCC2)C(=O)N(C)C1=O | 3.11%
18 | O=C1NC(=O)N(c2ccc3c(c2)OCO3)C(=O)/C1=C/c1ccc(N2CCCC2)o1 | 3.64%
19 | CCN(CC)c1ccc(/C=C2\C(=O)NC(=S)N(C)C2=O)o1 | 25.4% (active)
20 | CC1=NCCc2c1[nH]c1cc(O)ccc21 | 5.4%

Row | Structure (SMILES) | activation
21 | CCOc1ccc(N2C(=O)NC(=O)/C(=C\c3ccc(N4CCCCC4)o3)C2=O)cc1 | 154% (active)
22 | Cc1cc(N2CCCC2)ccc1C=C(C#N)C#N | 95.7% (active)
23 | Cc1cc(C=C(C#N)C#N)ccc1N1CCCC1 | 13% (active)
24 | COc1cccc2c1C(=O)c1c(O)c3c(c(O)c1C2=O)CC(O)(C(C)=NO)CC3OC1CC(N)C(O)C(C)O1 (stereo not drawn) | 4.26%
25 | CCN(CC)c1ccc(/C=C2\C(=O)NC(=S)N(c3ccc(OC)cc3OC)C2=O)o1 | 8.36%
26 | O=C1NC(=O)N(c2ccc3c(c2)OCO3)C(=O)/C1=C\c1ccc(N2CCCCC2)o1 | -1.01%
27 | CCN(CC)c1ccc(/C=C/[N+](=O)[O-])cc1 | 19.8% (active)
28 | C=CCN1C(=O)/C(=C\c2ccc(N3CCOCC3)o2)C(=O)NC1=S | 4%
29 | Cc1ccccc1N1C(=O)NC(=O)/C(=C/c2ccc(N3CCOCC3)o2)C1=O | 42.7% (active)
30 | Nc1ccc2ccc3cccc[n+]3c2c1 | 11.7% (active)
31 | CN1C(=O)C(=Cc2ccc(N3CCCCCC3)o2)C(=O)N(C)C1=S | 94.7% (active)
32 | CCCc1cc(=O)oc2cc(OCC(=O)N3CCC(C(=O)O)(c4ccccc4)CC3)ccc12 | 10.7%
33 | COc1ccc(N2C(=O)NC(=O)/C(=C\c3cn(C)c4ccccc34)C2=O)cc1 | 3.56%
34 | Cc1ccc(N2C(=O)NC(=O)/C(=C\c3ccoc3)C2=O)cc1 | 4.43%
35 | CN1CCN(c2ccc(/C=C3\C(=O)NC(=S)N(c4cccc(Br)c4)C3=O)o2)CC1 | 4.38%
36 | O=Cc1c(C(=O)O)n(Cc2ccc(Cl)cc2)c2ccccc12 | 7.27%
37 | C/C(=N\N1CCCCC1c1cccnc1)c1c(O)n(C2CCCCC2)c(=S)[nH]c1=O (stereo not drawn) | 68.2% (active)
38 | Cc1cccc(N2C(=O)/C(=C/c3ccc(N4CCN(C)CC4)o3)C(=O)NC2=S)c1C | 16.4% (active)
39 | CCCCn1c(O)c(C(=O)/C=C/c2c[nH]c3ccccc23)c(=O)[nH]c1=O | 14.8% (active)
40 | COc1ccc(OC)c(-n2c(O)c(C=NCCN3CCNCC3)c(=O)[nH]c2=S)c1 | 27.9% (active)

Row | Structure (SMILES) | activation
41 | CCCc1cc(=O)oc2cc(OCC(=O)N3C[C@H]4C[C@@H](C3)c3cccc(=O)n3C4)ccc12 | 113% (active)
42 | Cc1ccccc1N1C(=O)NC(=O)/C(=C\c2cc(Br)c(N3CCOCC3)o2)C1=O | 11%
43 | Cc1ccc(-n2c(O)c(C=NCC3CCCO3)c(=O)[nH]c2=O)c(C)c1 (stereo not drawn) | 7.57%
44 | CCCCn1c(O)c(/C=C/C=Nc2ccccc2)c(=O)[nH]c1=O | 10%
45 | CCN(CC)CCCOC(=O)C(OC(C)C)(c1ccccc1)c1ccccc1 | 57.9% (active)
46 | N#CC(C#N)=Cc1ccc(C=C(C#N)C#N)cc1 | 1.09%
47 | Cc1ccc(/C=C2/Sc3ccc(C(=O)N4CCC5(CC4)OCCO5)cc3NC2=O)cc1 | 106% (active)
48 | CCN1C(=O)C(=Cc2ccc(N3CCOCC3)o2)C(=O)N(CC)C1=S | 7.34%
49 | FC(F)(F)c1ccc2c(c1)nnn2C1CCN(Cc2nnnn2Cc2ccccc2)CC1 | 4.26%
50 | CN1C(=O)C(=Cc2ccc(N3CCOCC3)o2)C(=O)N(C)C1=O | 50.2% (active)
51 | C=CCN1C(=O)/C(=C/c2ccc(N3CCOCC3)o2)C(=O)NC1=S | 29.1% (active)
52 | CN1C(=O)/C(=C\c2ccc(N3CCCCC3)o2)C(=O)NC1=S | 8.33%
53 | CN1Cc2c(c(C#N)c(N)n(C)c2=S)CC1(C)C | 4.38%
54 | COC(=O)C1=C(c2ccc(F)cc2OCc2ccccc2)C[C@@H]2CC[C@H]1N2C(=O)NCc1ccc(OC)c(OC)c1 | 154% (active)
55 | Cc1cc(N(CCCl)CCCl)ccc1C=Cc1ccncn1 | 17.4% (active)
56 | CCc1ccccc1N1C(=O)/C(=C/c2ccc(N3CCN(C)CC3)o2)C(=O)NC1=S | 1030% (active)
57 | COc1ccccc1N1C(=O)NC(=O)/C(=C/c2ccc3c4c(cccc24)CC3)C1=O | 2.54%
58 | Cn1cc(C=C(C#N)C#N)c2ccccc21 | 69.5% (active)
